{"data": "Results pooled from the literature", "target": "RAC-gamma serine/threonine-protein kinase (AKT3, Homo sapiens, UniProt Q9Y243)"}
{"SMILES": "CCCOc1ccc(OC)c(F)c1C(=O)c1ccc(C(=O)N[C@@H]2CNC[C@H]2NC(=O)c2ccc3[nH]ncc3c2)cc1", "observed": "enzyme activity", "action": "inhibitor", "concentration": "0.1 µM", "endpoint": "remaining activity", "value": "88%"}
{"SMILES": "CN1CC(Oc2cnc(C#N)cc2-c2ccn3nc(NC(=O)C4CC4)cc3c2)C1", "observed": "enzyme activity", "action": "inhibitor", "concentration": "1 µM", "endpoint": "inhibition", "value": "7%"}
{"SMILES": "COc1cc(Cl)c(C(=O)N[C@@H](CN[C@H]2CC[C@@H](N)CC2)Cc2ccc(C#N)cc2)cc1-c1ccc(CN[C@H](C)c2ccc(C)cc2)o1", "observed": "enzyme activity", "action": "inhibitor", "concentration": "1 µM", "endpoint": "remaining activity", "value": "97%"}
{"SMILES": "CN(c1ccnc(CNc2nc(Nc3ccc4c(c3)CC(=O)N4)ncc2C(F)(F)F)n1)S(C)(=O)=O", "observed": "cell-free assay", "method": "competition with immobilised ligand", "concentration": "1 µM", "endpoint": "remaining binding", "value": "100%"}
{"SMILES": "CC(C)(O)[C@H]1CC[C@H](Nc2ccc3ncc(-c4cccc(C(F)(F)F)c4)n3n2)CC1", "observed": "enzyme activity", "action": "inhibitor", "concentration": "1 µM", "endpoint": "remaining activity", "value": "96.5%"}
{"SMILES": "COc1ccc2c(c1)O[C@@H](c1ccc(OC)c(OC)c1)C[C@H]2NC(=O)C1(c2ccc3c(c2)OC(F)(F)O3)CC1", "observed": "cell-free assay", "method": "competition with immobilised ligand", "concentration": "1 µM", "endpoint": "remaining binding", "value": "100%"}
{"SMILES": "N#CCCc1ccc2c(c1)-c1[nH]c3ccc([N+](=O)[O-])cc3c1CC(=O)N2", "observed": "cell-free assay", "concentration": "0.5 µM", "endpoint": "remaining signal", "value": "95.5%"}
{"SMILES": "CC(C)(C)c1nc(-c2cccc(NS(=O)(=O)c3c(F)cccc3F)c2F)c(-c2ccnc(N)n2)s1", "observed": "enzyme activity", "action": "inhibitor", "method": "radiometric", "concentration": "1 µM", "endpoint": "remaining activity", "value": "80%"}
{"SMILES": "C[C@@H]1CCN(C(=O)CC#N)C[C@@H]1N(C)c1ncnc2[nH]ccc12", "observed": "cell-free assay", "action": "inhibitor", "concentration": "0.5 µM", "endpoint": "remaining signal", "value": "85.8%"}
{"SMILES": "O=C(N[C@H]1CCCCC/C=C\\C2C[C@@]2(C(=O)O)NC(=O)[C@@H]2C[C@@H](Oc3ccncc3)CN2C1=O)OC1CCCC1 (stereo partly drawn)", "observed": "binding", "method": "competition with immobilised ligand", "concentration": "1 µM", "endpoint": "remaining binding", "value": "94%"}
{"SMILES": "CNC(=O)c1cc(Oc2ccc(NC(=O)Nc3ccc(Cl)c(C(F)(F)F)c3)cc2)ccn1", "observed": "enzyme activity", "action": "inhibitor", "concentration": "10 µM", "endpoint": "inhibition", "value": "-1%"}
{"SMILES": "O=C1Nc2ccc(Cl)cc2C1=Cc1cc(Cl)c(O)c(Cl)c1", "observed": "cell-free assay", "concentration": "0.5 µM", "endpoint": "remaining signal", "value": "96.9%"}
{"SMILES": "Cc1c(NC(=O)c2cc(C(N)=O)nc3cc(F)ccc23)c(C(F)(F)F)nn1Cc1ccc(C(C)(C)C)cc1", "observed": "cell-free assay", "method": "competition with immobilised ligand", "concentration": "1 µM", "endpoint": "remaining binding", "value": "100%"}
{"SMILES": "CCN1CCC2(CC1)NC(=O)c1c(c3ccc(Cl)c(Cl)c3n1C)C2C#N (racemic)", "observed": "thermal stability", "method": "DSF", "concentration": "10 µM", "endpoint": "ΔTm", "value": "-0.2 °C"}
{"SMILES": "O=c1nc(-c2ccccn2)sc2ccccc12", "observed": "binding", "method": "competition with immobilised ligand", "concentration": "1 µM", "endpoint": "remaining binding", "value": "100%"}
{"SMILES": "Cn1c2c(c3ccc(Cl)c(Cl)c31)C(C#N)C1(CCN(C(=O)OC(C)(C)C)CC1)NC2=O (racemic)", "observed": "thermal stability", "method": "DSF", "concentration": "10 µM", "endpoint": "ΔTm", "value": "-0.1 °C"}
{"SMILES": "CO[C@@H](C)c1c(Nc2ccc([C@@H](N(C)C(=O)C3CCS(=O)(=O)CC3)C(F)(F)F)cc2)cnc2cc(Cl)nn12", "observed": "cell-free assay", "method": "competition with immobilised ligand", "concentration": "1 µM", "endpoint": "remaining binding", "value": "65%"}
{"SMILES": "Cn1c2c(c3ccc(Cl)c(Cl)c31)C(C#N)C1(CCOCC1)NC2=O (stereo not drawn)", "observed": "thermal stability", "method": "DSF", "concentration": "10 µM", "endpoint": "ΔTm", "value": "-0.1 °C"}
